Data as given in ChEMBL document CHEMBL1159390, “Plakortides M and N, bioactive polyketide endoperoxides from the Caribbean marine sponge Plakortis halichondrioides” (J Nat Prod, 2003).
Calls of active or inactive are those of the source. The calls are words filed in the database; no cut-off is given here.

Legend:
LOX IMVI = experiment: Cytotoxicity against human LOXIMVI cells; format: functional, cell-based
Method in brief: (§1)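 Tested in the NCI in vitro antitumor screen of 60 human tumour cell lines, after a prior NCI three-cell-line, one-dose primary anticancer assay.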

CCRF-CEM = experiment: Cytotoxicity against human CCRF-CEM cells; format: functional, cell-based; method in brief: as §1
PC-3 = experiment: Cytotoxicity against human PC3 cells; format: functional, cell-based; method in brief: as §1
HOP-62 = experiment: Cytotoxicity against human HOP62 cells; format: functional, cell-based; method in brief: as §1
HT-29 = experiment: Cytotoxicity against human HT-29 cells; format: functional, cell-based; method in brief: as §1
SR = experiment: Cytotoxicity against human SR cells; format: functional, cell-based; method in brief: as §1
NCI/ADR-RES = experiment: Cytotoxicity against human NCI/ADR-RES cells; format: functional, cell-based; method in brief: as §1
786-0 = experiment: Cytotoxicity against human 786-0 cells; format: functional, cell-based; method in brief: as §1
SF-295 = experiment: Cytotoxicity against human SF295 cells; format: functional, cell-based; method in brief: as §1
NCI-H460 = experiment: Cytotoxicity against human NCI-H460 cells; format: functional, cell-based; method in brief: as §1
A549 = experiment: Cytotoxicity against human A549 cells; format: functional, cell-based; method in brief: as §1
SK-MEL-2 = experiment: Cytotoxicity against human SK-MEL-2 cells; format: functional, cell-based; method in brief: as §1
COLO 205 = experiment: Cytotoxicity against human COLO205 cells; format: functional, cell-based; method in brief: as §1
SF-539 = experiment: Cytotoxicity against human SF539 cells; format: functional, cell-based; method in brief: as §1
ACHN = experiment: Cytotoxicity against human ACHN cells; format: functional, cell-based; method in brief: as §1
DU-145 = experiment: Cytotoxicity against human DU145 cells; format: functional, cell-based; method in brief: as §1
M14 = experiment: Cytotoxicity against human M14 cells; format: functional, cell-based; method in brief: as §1
UO-31 = experiment: Cytotoxicity against human UO31 cells; format: functional, cell-based; method in brief: as §1
U-251 = experiment: Cytotoxicity against human U251 cells; format: functional, cell-based; method in brief: as §1
[1] = Cytotoxicity against human […] cells; format: functional, cell-based; method in brief: as §1
OVCAR-3 = experiment: Cytotoxicity against human OVCAR-3 cells; format: functional, cell-based; method in brief: as §1
MCF7 = experiment: Cytotoxicity against human MCF7 cells; format: functional, cell-based; method in brief: as §1
SK-OV-3 = experiment: Cytotoxicity against human SKOV3 cells; format: functional, cell-based; method in brief: as §1
HCT-116 = experiment: Cytotoxicity against human HCT116 cells; format: functional, cell-based; method in brief: as §1
T47D = experiment: Cytotoxicity against human T47D cells; format: functional, cell-based; method in brief: as §1
IGROV-1 = experiment: Cytotoxicity against human IGROV1 cells; format: functional, cell-based; method in brief: as §1
[2] = tested on: Mycobacterium tuberculosis; experiment: Antitubercular activity against Mycobacterium tuberculosis H37Rv at 6.25 ug/mL; format: functional, organism-based
Plasmodium falciparum = experiment: Antimalarial activity against Plasmodium falciparum; format: functional, organism-based

SMILES | IC50 (LOX IMVI) | IC50 (CCRF-CEM) | IC50 (PC-3) | IC50 (HOP-62) | IC50 (HT-29) | IC50 (SR) | IC50 (NCI/ADR-RES) | IC50 (786-0) | IC50 (SF-295) | IC50 (NCI-H460) | IC50 (A549) | IC50 (SK-MEL-2) | IC50 (COLO 205) | IC50 (SF-539) | IC50 (ACHN) | IC50 (DU-145) | IC50 (M14) | IC50 (UO-31) | IC50 (U-251) | IC50 [1] | further results
CC/C=C/[C@H](CC)C/C=C/[C@@]1(CC)C[C@H](CC)[C@H](CC(=O)O)OO1 [PLAKORTIDE M] | 0.5 µM | 0.2 µM | 1.6 µM | 1.6 µM | 1.4 µM | 0.4 µM | 1.8 µM | 1.6 µM | 1.8 µM | 1.8 µM | 1.8 µM | 11.1 µM | 1.5 µM | 1.8 µM | 1.7 µM | 1.9 µM | 6.8 µM | 1.4 µM | 1.7 µM | 1.3 µM | IC50 (OVCAR-3): 2 µM; IC50 (MCF7): 2.9 µM; IC50 (SK-OV-3): 1.3 µM; IC50 (HCT-116): 2 µM; IC50 (T47D): 2.2 µM; IC50 (IGROV-1): 0.6 µM
CC/C=C/[C@H](CC)C/C=C/[C@@]1(CC)C[C@H](CC)[C@H](CC(=O)OC)OO1 |  |  |  |  |  |  |  |  |  |  |  |  |  |  |  |  |  |  |  |  | Activity [2]: inactive
CC/C=C/[C@H](CC)C/C(=C/[C@@]1(CC)C[C@H](CC)[C@H](CC(=O)OC)OO1)CC |  |  |  |  |  |  |  |  |  |  |  |  |  |  |  |  |  |  |  |  | Activity [2]: inactive; IC50 (Plasmodium falciparum): ≥ 50 µg/mL
CC/C=C/[C@H](CC)C/C(=C/[C@@]1(CC)C[C@H](CC)[C@H](CC(=O)O)OO1)CC [PLAKORTIDE N] | 0.03 µM | 0.1 µM | 0.3 µM | 0.9 µM | 0.5 µM | 0.1 µM | 0.4 µM | 1.3 µM | 0.3 µM | 0.2 µM | 0.1 µM | 1.7 µM | 1.3 µM | 1.5 µM | 0.2 µM | 0.4 µM | 1.6 µM | 0.01 µM | 0.5 µM | < 0.01 µM | IC50 (OVCAR-3): 1.1 µM; IC50 (MCF7): 1.8 µM; IC50 (SK-OV-3): 1.9 µM; IC50 (HCT-116): 0.4 µM; IC50 (T47D): 1.3 µM; IC50 (IGROV-1): 0.06 µM
